Measured values reported in ChEMBL document CHEMBL5543129, “Peptide Inhibitor Targeting the Extraterminal Domain in BRD4 Potently Suppresses Breast Cancer Both In Vitro and In Vivo” (J Med Chem, 2024).
Square brackets hold non-standard residues; d marks the D form. Peptide text beside a SMILES is read from it. Hyp = O=C(O)[C@@H]1C[C@@H](O)CN1; Ahx = NCCCCCC(=O)O

Legend:
T47D = test: Cytotoxicity against human T47D cells incubated for 1 week by CellTiter 96 Aqueous One Solution based assay; assay type: functional, cell-based; settings: 168 h
Summary of the method: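 Cells grown in RPMI-1640 (T47D, BT549) or DMEM (MDA-MB-231) with 10% FBS, 37 °C, 5% CO2. Seeded 2 × 10^3/well, exposed to a gradient concentration of peptide for 1 week. MTS-type reagent added 20 μL per 100 μL medium, 1 h at 37 °C, absorbance read at 490 nm. EC50 derived from the concentration–response curve.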

[1] = target: T1, von Hippel-Lindau disease tumor suppressor/Bromodomain-containing protein 4 (Homo sapiens) (UniProt O60885+P40337); test: PROTAC activity at VHL/His-tagged BDR4 ET domain (471 to 730 residues) (unknown origin) transfected in MCF7 cells assessed as degradation by measuring fold change in remaining BRD4 level at 20 uM incubated for 24 hrs by immunoblotting analysis (reference value: […]); assay type: cell-based
[2] = target: T1, von Hippel-Lindau disease tumor suppressor/Bromodomain-containing protein 4 (Homo sapiens); test: PROTAC activity at VHL/His-tagged BDR4 ET domain (601 to 683 residues) (unknown origin) transfected in MCF7 cells assessed as degradation by measuring fold change in remaining BRD4 level at 10 uM incubated for 12 hrs by immunoblotting analysis (reference value: […]); assay type: cell-based
[3] = target: T1, von Hippel-Lindau disease tumor suppressor/Bromodomain-containing protein 4 (Homo sapiens); test: PROTAC activity at VHL/BDR4 ET domain in human MCF7 cells assessed as degradation by measuring fold change in remaining BRD4 level at 5 uM incubated for 24 hrs by immunoblotting analysis (reference value: […]); assay type: cell-based
[4] = target: von Hippel-Lindau disease tumor suppressor/Bifunctional arginine demethylase and lysyl-hydroxylase JMJD6 (Homo sapiens) (UniProt P40337+Q6NYC1); test: PROTAC activity at VHL/JMJD6 in human MCF7 cells assessed as degradation by measuring fold change in remaining JMJD6 level at 10 uM incubated for 24 hrs in presence of TAT by immunoblotting analysis relative to TAT/TAT-PROTAC; assay type: cell-based
Summary of the method: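 MCF7 cells were left untreated or given TAT, TAT-PROTAC, TAT-PiET or the PROTAC peptide (each 10 μM) for 24 h. Lysates were immunoblotted with β-actin for loading. Three repeats, quantified in the Supporting Table.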

[5] = target: T1, von Hippel-Lindau disease tumor suppressor/Bromodomain-containing protein 4 (Homo sapiens); test: PROTAC activity at VHL/His-tagged BDR4 ET domain (1 to 470 residues) (unknown origin) transfected in MCF7 cells assessed as degradation by measuring fold change in remaining BRD4 level at 5 uM incubated for 24 hrs by immunoblotting analysis (reference value: […]); assay type: cell-based

T1 sequence (P40337 whole entry, looked up, other chains not shown, the tested form may be a part): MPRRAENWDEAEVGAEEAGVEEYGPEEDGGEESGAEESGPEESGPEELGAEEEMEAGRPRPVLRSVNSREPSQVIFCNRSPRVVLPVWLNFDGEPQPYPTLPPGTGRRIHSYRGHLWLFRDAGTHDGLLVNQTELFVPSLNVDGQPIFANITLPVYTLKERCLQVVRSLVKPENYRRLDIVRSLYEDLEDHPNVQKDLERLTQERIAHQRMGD

Row | Molecule | EC50 (T47D) [µM] | fold change (FC) [1] | fold change (FC) [2] | fold change (FC) [3] | fold change (FC) [4] | fold change (FC) [5]
1 | H-YGRKKRRQRRRRNQKFKCGE-OH | 13.3 |  |  |  |  | 
2 | CC[C@H](C)[C@H](NC(=O)[C@H](Cc1ccc(O)cc1)NC(=O)[C@@H]1C[C@@H](O)CN1C(=O)[C@H](C)NC(=O)[C@@H](NC(=O)CCCCCNC(=O)[C@H](CCC(=O)O)NC(=O)CNC(=O)[C@H](CS)NC(=O)[C@H](CCCCN)NC(=O)[C@H](Cc1ccccc1)NC(=O)[C@H](CCCCN)NC(=O)[C@H](CCC(N)=O)NC(=O)[C@H](CC(N)=O)NC(=O)[C@H](CCCNC(=N)N)NC(=O)[C@H](CCCNC(=N)N)NC(=O)[C@H](CCCNC(=N)N)NC(=O)[C@H](CCCNC(=N)N)NC(=O)[C@H](CCC(N)=O)NC(=O)[C@H](CCCNC(=N)N)NC(=O)[C@H](CCCNC(=N)N)NC(=O)[C@H](CCCCN)NC(=O)[C@H](CCCCN)NC(=O)[C@H](CCCNC(=N)N)NC(=O)CNC(=O)[C@@H](N)Cc1ccc(O)cc1)[C@@H](C)CC)C(=O)O (H-YGRKKRRQRRRRNQKFKCGE[Ahx]IA[Hyp]YI-OH) |  | 0.6 | 0.78 | 0.35 | 0.61 | 1.09
